For the assay, the target named is Insulin-degrading enzyme (Homo sapiens) (UniProt P14735). The assay is described as follows: IDE inhibitors, wild-type enzyme, late-stage follow-up, counter-screen for IDE inhibitor project, biochemical, fluorescence polarization, FAbetaB substrate, round 2 (AID 624353). The note with it: recombinant IDE, FAbetaB cleavage. In a few lines: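 Material: recombinant wild-type insulin-degrading enzyme (IDE), purified enzyme. Amount: 1 nM IDE. Reagent: fluorescein-Aβ-biotin peptide substrate, 100 nM. Incubation: reaction at room temperature. Detection: fluorescence polarization, ex 485 nm, em 525 nm. Read-out basis: IC50 from sigmoidal fit of percent inhibition versus DMSO and Ii1 controls. Replicates: each compound dose-response run in triplicate.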
In general terms: Counterscreens check selectivity or assay interference.

Results on 24 compounds are retold here after PubChem BioAssay AID624353 (The Scripps Research Institute Molecular Screening Center, 2012).

Calls of active or inactive are those of the source.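 The calls were made as follows: active = insulin-degrading enzyme inhibitors with IC50 at or below 10 µM; inactive = the rest.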

Insulin-degrading enzyme (Homo sapiens), sequence (P14735 whole entry, looked up): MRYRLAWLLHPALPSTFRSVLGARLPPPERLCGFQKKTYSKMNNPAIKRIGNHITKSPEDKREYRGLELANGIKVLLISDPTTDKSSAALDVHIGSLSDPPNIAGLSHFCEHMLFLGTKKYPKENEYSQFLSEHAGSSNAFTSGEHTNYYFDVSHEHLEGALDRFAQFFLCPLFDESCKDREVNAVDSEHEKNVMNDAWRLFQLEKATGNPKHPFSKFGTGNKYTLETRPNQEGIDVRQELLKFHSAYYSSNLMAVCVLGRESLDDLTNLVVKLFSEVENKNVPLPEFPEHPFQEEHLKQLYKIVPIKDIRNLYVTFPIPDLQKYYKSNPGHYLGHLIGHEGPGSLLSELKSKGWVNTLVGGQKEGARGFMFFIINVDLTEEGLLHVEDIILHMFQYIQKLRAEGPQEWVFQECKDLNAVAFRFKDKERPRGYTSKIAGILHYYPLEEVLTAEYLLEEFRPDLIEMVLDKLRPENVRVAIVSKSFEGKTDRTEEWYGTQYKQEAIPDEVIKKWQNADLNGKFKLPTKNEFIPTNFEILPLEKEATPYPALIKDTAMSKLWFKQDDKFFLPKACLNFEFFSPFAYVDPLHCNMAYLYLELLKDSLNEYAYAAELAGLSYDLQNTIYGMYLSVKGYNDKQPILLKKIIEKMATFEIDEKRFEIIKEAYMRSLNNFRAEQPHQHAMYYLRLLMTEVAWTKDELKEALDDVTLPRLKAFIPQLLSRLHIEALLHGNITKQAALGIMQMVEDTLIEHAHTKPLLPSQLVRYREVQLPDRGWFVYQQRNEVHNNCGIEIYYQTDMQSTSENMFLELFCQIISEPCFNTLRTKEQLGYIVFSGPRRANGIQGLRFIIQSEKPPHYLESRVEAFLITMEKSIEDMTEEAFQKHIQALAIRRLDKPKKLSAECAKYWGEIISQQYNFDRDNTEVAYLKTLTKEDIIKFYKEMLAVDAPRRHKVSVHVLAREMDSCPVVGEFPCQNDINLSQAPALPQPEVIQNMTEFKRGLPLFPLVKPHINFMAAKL

In general, IC50 refers to the midpoint of a concentration-inhibition curve. As to `CC(=O)Nc1ccccc1C(=O)N1CCN(C(=O)C2COc3ccccc3O2)CC1` (centres undefined), the half-inhibitory concentration (IC50) was 6 µM.

In the case of `COc1ccc(C(=O)N2CCN(C(=O)COc3ccc(C)cc3)CC2)cc1OC`, the IC50 was > 33 µM (inactive). With `c1ccc(-c2nnc(SCc3nc4ccccc4[nH]3)n2Cc2ccco2)cc1`, the IC50 is > 33 µM (inactive). The result for `Cc1ccc(COCc2nnc(SCc3nc4ccccc4[nH]3)n2Cc2ccco2)cc1` reads > 33 µM (inactive); that for `Cc1ccc(-c2nnc(SCc3nc4ccccc4[nH]3)n2Cc2ccco2)cc1`, > 33 µM (inactive). As to `O=C(c1ccc(Oc2ccccc2)cc1)N1CCN(C(=O)C2COc3ccccc3O2)CC1` (centres undefined), the IC50 is > 33 µM (inactive). Turning to `c1ccc(-c2nnc(SCc3nc4ccccc4[nH]3)n2Cc2ccco2)nc1`, the IC50 was > 33 µM (inactive). With `O=C(c1ccc(Oc2ccc(F)cc2)cc1)N1CCN(C(=O)C2COc3ccccc3O2)CC1` (centres undefined), the IC50 was > 33 µM (inactive).

`c1coc(Cn2c(SCc3nc4ccccc4[nH]3)nnc2-c2cccs2)c1`: the IC50 was > 33 µM (inactive). In the case of `COc1ccc(OCC(=O)N2CCN(C(=O)c3ccc(OC)c(OC)c3)CC2)cc1`, the IC50 was > 33 µM (inactive). Consider `CCOc1ccc(C(=O)N2CCN(C(=O)C3COc4ccccc4O3)CC2)cc1` (centres undefined), for which the IC50 was > 33 µM (inactive). Turning to `O=C(c1ccc2nc(C(F)(F)F)[nH]c2c1)N1CCN(C(=O)C2COc3ccccc3O2)CC1` (centres undefined), the IC50 was 7 µM. Regarding `O=C(c1ccc(OCC2CCCO2)cc1)N1CCN(C(=O)C2COc3ccccc3O2)CC1` (centres undefined), the IC50 is > 33 µM (inactive). The same measure for `c1coc(Cn2c(SCc3nc4ccccc4[nH]3)nnc2-c2ccco2)c1`: > 33 µM (inactive); for `COc1ccc(C(=O)N2CCN(C(=O)COc3ccc(Cl)cc3)CC2)cc1OC`: > 33 µM (inactive). For the compound `Cc1nc(COc2ccc(C(=O)N3CCN(C(=O)C4COc5ccccc5O4)CC3)cc2)cs1` (centres undefined), the IC50 is > 33 µM (inactive). Regarding `COc1cccc(C(=O)N2CCN(C(=O)C3COc4ccccc4O3)CC2)c1` (centres undefined), the IC50 was 4 µM. Turning to `COc1cc(C(=O)N2CCN(C(=O)C3COc4ccccc4O3)CC2)cc(Cl)c1OC` (centres undefined), the IC50 is > 33 µM (inactive). As for `COc1ccc(C(=O)N2CCN(C(=O)COc3ccccc3)CC2)cc1OC`, the IC50 was > 33 µM (inactive). As for `COc1ccc(C(=O)N2CCN(C(=O)CCc3c[nH]c4ccccc34)CC2)cc1OC`, the IC50 is > 33 µM (inactive).

Consider `Clc1ccc(COCc2nnc(SCc3nc4ccccc4[nH]3)n2Cc2ccco2)cc1`, for which the IC50 is > 33 µM (inactive). In the case of `COc1ccc(C(=O)N2CCN(C(=O)C3CC(=O)N(c4ccccc4)C3)CC2)cc1OC` (centres undefined), the IC50 was > 33 µM (inactive). With `COc1ccc(C(=O)N2CCN(C(=O)C(c3ccccc3)c3ccccc3)CC2)cc1OC`, the IC50 was > 33 µM (inactive). Regarding `c1coc(Cn2c(SCc3nc4ccccc4[nH]3)nnc2-c2cnccn2)c1`, the IC50 is > 33 µM (inactive).
